Laboratory results reported in the RNAGym collection of RNA variant scans (doi:10.1101/gad.245936.114).
Fewer inactive variants are shown than the library holds.

B1: tRNA (parent)
chain: CUCUCGGUAGCCAAGUUGGUUUAAGGCGCAAGACUUUAAUUUAUCACUACGAAAUCUUGAGAUCGGGCGUUCGACUCGCCCCCGGGAGAUUUUUUCCUCGAGCAA

Variants of: B1
Assay: nonsense suppression (GFP-seq) (ratio to wild type); higher = more function; SUP4oc tRNA, yeast GFP reporter sort-seq
How it was run: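 To measure nonsense suppression, tRNA variants from a library carrying ~3% random mutations were integrated into the yeast genome alongside RFP and a GFP ochre reporter under galactose control. Growth took place in raffinose/galactose medium supplemented with 80 mg/L adenine, followed by sorting into GFP/RFP bins and Illumina sequencing of each bin (phred ≥30). For each variant with ≥100 reads and ≥30 cells, the bin median GFP/RFP values were weighted by its estimated cell share per bin and referenced to the unmutated parent tRNA.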

Variant | nonsense suppression
A33C G61U G66U | ≤ 0.026
U20G U21G | 0.75
A54U G85C | 0.208
U4G C77A | 0.0479
U4C A9U | 1.07
A62G U63C G66A | ≤ 0.026
G10A A54C | 0.0309
G66A G73A | 0.182
U4G C5G U17C U63C A74U | ≤ 0.026
C68U U70C | 0.0321
A31G C77A | ≤ 0.026
A31G G73A | 0.366
C29U C83U | 0.0384
A54C G78A | 0.107
A31U G59A C80U | ≤ 0.026
U21G A87G | 0.172
U55C G86C | 0.164
U2C U20C | 0.0975
G67A C75A C79A | 0.203
C34G C72A | ≤ 0.026
A14G C29U | 0.0832
A9G A74C | 0.0286
A30U C68G | ≤ 0.026
U21A U22A G28C U55A G69A | ≤ 0.026

Variant | nonsense suppression
G10U G18A C75U | ≤ 0.026
U63C | 1.05
U55C C64G | 0.0515
G25U A60G G61A | ≤ 0.026
G19C A23C C56G G85U | ≤ 0.026
G10U G66U G85A | ≤ 0.026
A24C G84A | 0.478
G61C A89C | ≤ 0.026
U71C C72G | ≤ 0.026
U4C A13C | 1.05
U4G G78U | 0.0997
G28A U35G G65U G73A C80U | ≤ 0.026
U22G G25U G66A A89G | ≤ 0.026
C1G G61A U76C | 0.0371
G59C G85A | 0.114
A33G G61A | 0.0709
A60U G73A | 0.222
G67A G85U | 0.0862
A13U U57A | 0.0273
U17G A54C | 0.64
A33U U55G | 0.167
A24G G59A | ≤ 0.026
C12G U16C A23G | 0.207
C1U U63C | ≤ 0.026

Variant | nonsense suppression
C3U A31G | 0.0805
G10U C27U C29A A60C U76G | ≤ 0.026
C1A U2A U35C U70A | ≤ 0.026
C5U G7U G25A | ≤ 0.026
A54C U63G | 0.0506
C75G G78C C83A | ≤ 0.026
C1A U71C C77G | ≤ 0.026
U16C C81U | 1.16
A54C G61C | 0.216
G69U U71G | ≤ 0.026
C11G A24U A62C C68G | ≤ 0.026
U4A U57A | ≤ 0.026
U2C A60C C75U | ≤ 0.026
G10C G15C G32U U63A | ≤ 0.026
G10C A24U A30G A33U U55A C80U | ≤ 0.026
C3U G85A | 0.528
U4G G61A | 0.189
A23U U63A | 0.207
U4C U35G G61A G78A C83A G86C | ≤ 0.026
G78C G85U | 0.232
G67A C80U | 0.0261
G15U U71A C82G | ≤ 0.026
U63G C72U | 0.0334
A33C C56A G78A | ≤ 0.026

Variant | nonsense suppression
U63G G66U G84A | ≤ 0.026
A33G U76C | 0.0419
U17G G28A | 1.12
U4C C27U G61A | 0.205
U55C C79G | 0.035
C27G A31G A54U U70C G84A | ≤ 0.026
G26A A31C | ≤ 0.026
U20C A31G | 0.0336
A9G U76G C80G | ≤ 0.026
A24C G67C G84U | ≤ 0.026
U16C G61U G73A | 0.438
C34U A62G | ≤ 0.026
A60U A87G | 1.02
A9C G61C | 0.791
A24C C83U | 0.383
U57A G61A | 0.0464
A23G C56A U63G | ≤ 0.026
U2A A13C | ≤ 0.026
A13G A24U | 0.0411
C1U G19U G28C U57C G84A | ≤ 0.026
U21G G69U | ≤ 0.026
C3U U8G A54U U58G C83U | ≤ 0.026
U16G U22A | 0.872
A24C U71A G78C C80A A87G | ≤ 0.026

Variant | nonsense suppression
A62G G65C | ≤ 0.026
C3U U21G | 0.137
G78C | 0.202
C27U G32C | ≤ 0.026
U55A C56A C64A U70C | ≤ 0.026
U2C C56A | ≤ 0.026
C81U A87G | 0.239
C1G C64A | ≤ 0.026
U2G G6C A89C | ≤ 0.026
U4A U63A | 0.155
C5G U16A U22C U57C C72U A87C | ≤ 0.026
G10A A60U C68A | ≤ 0.026
G10U C12G A31U G32U C68G | ≤ 0.026
C1U A9U A24C A30U A33G | ≤ 0.026
C27G C81G | ≤ 0.026
C5G G10C U57C | ≤ 0.026
G15A G59C A87C | ≤ 0.026
U4A U20C C83A | ≤ 0.026
C3U U35G G61A | ≤ 0.026
C11G U16G G66A | ≤ 0.026
G28C U55G | ≤ 0.026
C3U | 0.739
G7A G86U | ≤ 0.026
C12G C27U | ≤ 0.026

Variant | nonsense suppression
A9G C29U | 0.2
U76C G78C | 0.118
G15A G65A | ≤ 0.026
G15A U76C | 0.0394
A62G G67A | ≤ 0.026
C12U U16C G28A | 0.295
G10A G28C G61C | ≤ 0.026
U2A C34U | ≤ 0.026
U21G A89G | 0.0399
U63C C75A | 1.04
G10A A24C G85U | ≤ 0.026
G28U A33U | ≤ 0.026
A9C U58G G61U | ≤ 0.026
A33G A54G A74C | ≤ 0.026
C3U G78C A89U | ≤ 0.026
C3A G18C G86A | ≤ 0.026
U4A A24U | 0.0458
C11G C12A U35G U55C U76A G84U | ≤ 0.026
C1U C3A C29A | ≤ 0.026
C1U A13C A30C C77U A89C | ≤ 0.026
C29U U35C | 0.0545
C68G U70C | ≤ 0.026
C29U C79U G86A | ≤ 0.026
U4G C68G | 0.0622

Variant | nonsense suppression
A9G A30U | 0.163
C75U | 0.972
A13U G67A | 0.0502
G28A C68U | 1.17
G6A G25C A33G | ≤ 0.026
C29G | ≤ 0.026
G10A G59A | ≤ 0.026
U20A G85U | 0.0676
A14U G85U G88U | ≤ 0.026
C11A U71C A89G | ≤ 0.026
A24G A60G | 0.0307
U22C A33G G59A | ≤ 0.026
U16G U17C | 1.05
A9C C68U | 0.765
G28C C34A C68G A89G | ≤ 0.026
U21G C72U C83G | ≤ 0.026
A31G A87G | 0.762
C29U A31C C68U C77A | ≤ 0.026
U17C G61A | 0.235
A14U U21A A24G A31C C56G G88A | ≤ 0.026
C27A A30C A60G C77G C81A | ≤ 0.026
U21A A31G | 1.16
C27U C80U | 0.0446
